GRK2 aptamer HTS – inhibitors of human GRK2 displacing RNA aptamer. hit rate 0.59% among 330,000. bead flow cytometry, FAM-aptamer displacement from GRK2. inhibition of aptamer binding, % at 10 µM;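 active means inhibition of aptamer binding above 40%, roughly 3 SD of noise, on plates passing a quality check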;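 further: median bead fluorescence of bound FAM aptamer so fluorescent compounds give negative values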
GASC-1 inh – human JMJD2C demethylase inhibition; hit rate 0.069% among 330,000; inhibition, % at 2.35 µM; Q9H3R0; GST-JMJD2C(1-420) H3K9me3 demethylation, DELFIA europium;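 active means more than half of a compound's replicate wells show inhibition beyond 50%, single wells judged on their own value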;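 further: signal counts dimethyl H3K9 product captured on neutravidin plate; 0% = median of DMSO wells and 100% = 0.3 times that DMSO median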
Lipid droplet – hepatic lipid droplet formation modulation. AML12 mouse hepatocytes, oleate lipid droplets, BODIPY imaging. inhibition, % at 6.5 µM. hit rate 0.4% among 240,000;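 active means lipid droplet intensity inhibited by at least 50%, with more than 500 cells counted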
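Test system: AML12 mouse liver cells; schedule: overnight exposure; technique: high-content imaging of BODIPY-stained droplets and DAPI nuclei; read-out: % inhibition of corrected integrated BODIPY droplet signal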
VLA-4 inh – inhibition in a human VLA-4 binding assay. P13612. VLA-4 expressing cells, ligand binding flow cytometry. inhibition, % (about 7 µM as worked out from the volumes in the protocol). hit rate 0.2% among 330,000. AID 2557; in the data active means inhibition above about 50%
proCasp3 act – procaspase-3 (human) activation; recombinant procaspase-3 D3A, Ac-DEVD-pNA absorbance 405 nm; activation, % at 8.5 µM; hit rate 0.11% among 330,000; AID 463141;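 active means activation above the mean of all tested compounds plus 3 SD, cut at about 21% in these data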;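 further: 0% = DMSO alone and 100% = DMSO wells spiked with extra 5 µM PC-3 D3A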
Target sequence (P42574 whole entry D9A/D28A/D175A): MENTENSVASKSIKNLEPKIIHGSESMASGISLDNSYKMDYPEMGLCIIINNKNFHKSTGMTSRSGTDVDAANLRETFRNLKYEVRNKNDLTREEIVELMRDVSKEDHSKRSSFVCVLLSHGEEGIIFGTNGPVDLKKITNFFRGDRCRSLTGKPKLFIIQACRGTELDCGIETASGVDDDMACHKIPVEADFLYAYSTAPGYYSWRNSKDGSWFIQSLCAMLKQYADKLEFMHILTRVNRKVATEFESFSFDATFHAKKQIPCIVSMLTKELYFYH
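material = Procaspase-3 D3A mutant | probe or stimulus = Ac-DEVD-pNA | compound = single dose, 8.5 µM nominal compound, 0.8% DMSO | timing = 1 h preincubation, 2 h reaction | measured by = 405 nm absorbance of p-nitroaniline, reads at 0 and 120 min | benchmarks = DMSO-only low control, 5 µM PC-3 D3A high control | repeats = singlicate, each compound tested once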
procasp7 counter – counter-screen: procaspase-7 (human) activation; activation, % at 8.5 µM; hit rate 0.093% among 330,000; AID 463210; P55210; recombinant procaspase-7, Ac-DEVD-pNA absorbance 405 nm; D23A/D198A/D206A triple mutant, cannot self-cleave; scale: DMSO 0, 5 µM enzyme 100;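 active means percent activation above the screen-wide mean plus 3 SD, cut at about 25% in these data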
Target sequence (P55210 whole entry D23A/D198A/D206A): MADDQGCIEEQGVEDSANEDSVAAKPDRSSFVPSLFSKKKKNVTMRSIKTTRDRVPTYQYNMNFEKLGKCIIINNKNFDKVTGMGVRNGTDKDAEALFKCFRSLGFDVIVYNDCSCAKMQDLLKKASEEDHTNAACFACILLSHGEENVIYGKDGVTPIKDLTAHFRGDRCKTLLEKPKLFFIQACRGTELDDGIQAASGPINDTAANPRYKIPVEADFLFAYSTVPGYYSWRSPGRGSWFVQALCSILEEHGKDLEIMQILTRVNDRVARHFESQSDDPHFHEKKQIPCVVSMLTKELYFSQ
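Detection: p-Nitroaniline absorbance at 405 nm, read at 0 and 120 min; system: Uncleavable procaspase-7 mutant enzyme; evaluation: % activation from two-timepoint absorbance difference, scaled to controls; times: 1 h enzyme–compound preincubation and 2 h substrate reaction, both 25 °C; buffer or medium: Zinc-free HEPES pH 7.4 with 300 mM NaCl, 0.01% Triton X-100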
GRK2 CP1 – confirmation of human GRK2 inhibitors displacing RNA aptamer; shares compounds with GRK2 aptamer HTS; bead-bound GRK2, FAM-aptamer displacement, flow cytometry; aptamer displacement, % at 10 µM; hit rate 4% among 2,000; AID 504451;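 active means aptamer displacement above 40%, near three times the noise of non-fluorescent compounds, on plates passing quality checks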;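 further: negative values mostly reflect intrinsic compound fluorescence rather than true enhancement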
Aptamer quench 1 – counter-screen for GRK2 aptamer inhibitors: fluorescent aptamer quenchers | shares compounds with GRK2 aptamer HTS | Fluorescent RNA aptamer beads, quenching, flow cytometry; active compounds read high | fluorescence change (kMESF span), kMESF (test concentration not listed) | 110 tested, under 10 active | AID 504521;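 active means compounds whose bead fluorescence drops by more than 37 kMESF across the dose range, marking them as dye quenchers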
FAM quench CP1 – quenches fluorescent RNA aptamer, GRK2 hit artifact; shares compounds with GRK2 aptamer HTS; 2,000 tested, under 10 active; AID 504580; fluorescence response (% of DMSO), % at 10 µM; Carboxyfluorescein RNA aptamer on beads, flow cytometry quenching; active compounds read low;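 active means compounds that quench the bead-bound fluorescent RNA probe, cutting fluorescence to under half of the solvent control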;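 further: counterscreen run without GRK2 so only probe quenching by compound is measured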
GRK2 CP2 – human GRK2 inhibition confirmation, cherry pick 2; shares compounds with GRK2 aptamer HTS; bead-bound GRK2, FAM-aptamer displacement, flow cytometry; inhibition of aptamer binding, % at 10 µM; 360 tested, under 10 active; AID 504782;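 active means inhibition of aptamer binding above 40%, about triple the noise seen with nonglowing compounds, on plates passing quality control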;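 further: negative values mostly come from compounds that fluoresce themselves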
FAM quench SP – counter-screen for GRK2 binding hits: quenchers of fluorescent RNA aptamer. shares compounds with GRK2 aptamer HTS. carboxyfluorescein RNA aptamer beads, flow cytometry quenching; active compounds read low. fluorescence response vs DMSO, % at 10 µM. 360 tested, under 10 active. AID 588494;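 active means response vs DMSO under 50%, meaning signal dropped by over half, treated as fluorescence quencher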;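 further: labelled aptamer on streptavidin beads without GRK2 as a quench counter-screen; 100% = bead fluorescence of DMSO wells and lower means quenching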
The depositor's hits bear a star. Shown are actives, neighbours in structure and some others; about 1.3% of the full set was active somewhere.

Cc1cccc(C(=O)O/N=C(\N)c2ccc(Br)cc2)c1 was read as GRK2 aptamer HTS 2.0, GASC-1 inh 5.9, Lipid droplet 4.9, VLA-4 inh 6.7, proCasp3 act 11.1 and procasp7 counter 1.0.
Screening CC(Oc1ccccc1Cl)C(=O)N1CCCN(C)CC1 (stereo unspecified) returned GRK2 aptamer HTS 1.0, GASC-1 inh -0.2, Lipid droplet 3.2, VLA-4 inh 17.7, proCasp3 act -11.9 and procasp7 counter -1.9.
For O=C(Nc1cccc(-c2ccc(N3CCOCC3)nn2)c1)c1ccc([N+](=O)[O-])cc1 the results were GRK2 aptamer HTS 1.0, GASC-1 inh -0.7, VLA-4 inh -25.1, proCasp3 act 2.0 and procasp7 counter 10.6.
For CCOC(=O)c1ccc(NC(=O)CC2S/C(=N/N=C3/NC(=O)CS3)NC2=O)cc1 (stereo unspecified) the results were GRK2 aptamer HTS 6.0, GASC-1 inh -6.5, Lipid droplet 3.9, VLA-4 inh -2.4, proCasp3 act -2.3 and procasp7 counter 9.8.
`CCCC(=O)Nc1nc2ccc(OCC)cc2s1` gave GRK2 aptamer HTS 1.0, GASC-1 inh 15.8, Lipid droplet -8.1, VLA-4 inh 4.9, proCasp3 act 12.5 and procasp7 counter -0.9.
`C/C=C(/C)C(=O)OC1c2c(ccc3ccc(=O)oc23)OC(C)(C)C1OC(=O)/C(C)=C\C` (stereo unspecified) gave GRK2 aptamer HTS 70.0*, GASC-1 inh 5.8, Lipid droplet -20.6, VLA-4 inh 1.8, proCasp3 act -3.9, procasp7 counter -9.5, GRK2 CP1 -1.5 and FAM quench CP1 100.0.
Screening CC(C)c1cc(C(=O)NC2CCCc3c2cnn3-c2ccccc2F)no1 (stereo unspecified) returned GRK2 aptamer HTS 69.0*, GASC-1 inh -0.1, Lipid droplet -11.5, VLA-4 inh 3.6, proCasp3 act -2.4, procasp7 counter -4.9, GRK2 CP1 4.0 and FAM quench CP1 97.1.
NS(=O)(=O)c1ccc(NC(=S)N2CCC(O)CC2)cc1 was read as GRK2 aptamer HTS 91.0*, GASC-1 inh 8.8, Lipid droplet -10.5, VLA-4 inh 0.3, proCasp3 act -7.8, procasp7 counter -15.5, GRK2 CP1 1.7 and FAM quench CP1 99.1.
O=C(CNC(=O)c1ccc(Cl)cc1Cl)OCC(=O)N1CCCC1 was read as GRK2 aptamer HTS 56.0*, GASC-1 inh -1.8, VLA-4 inh 4.6, proCasp3 act 2.4, procasp7 counter -0.5, GRK2 CP1 1.0 and FAM quench CP1 98.7.
COC(=O)c1[nH]c2c(c1C)C(=O)CCC2 was read as GRK2 aptamer HTS 19.0, GASC-1 inh 3.7, VLA-4 inh 21.9, proCasp3 act -7.9, procasp7 counter 14.2, GRK2 CP1 0.8 and FAM quench CP1 92.8.
CN1CCN(C(=S)SCC(=O)Nc2nc(-c3ccccc3)c(-c3ccccc3)o2)CC1 was read as GRK2 aptamer HTS 100.0*, GASC-1 inh 4.2, Lipid droplet 12.9, VLA-4 inh -8.1, proCasp3 act -4.7, procasp7 counter -0.3, GRK2 CP2 -3.9 and FAM quench SP 98.0.
Screening Cc1ccc(S(=O)(=O)c2nc(S(C)(=O)=O)sc2N2CCC3(CC2)OCCO3)cc1 returned GRK2 aptamer HTS 52.0*, GASC-1 inh -0.7, Lipid droplet -16.0, VLA-4 inh -18.2, proCasp3 act -0.7, procasp7 counter 1.2, GRK2 CP2 -0.9 and FAM quench SP 100.0.
`COc1cccc(C(=O)NNC(=O)C(=O)Nc2ccc(OC)cc2OC)c1` gave GRK2 aptamer HTS 0.0, GASC-1 inh -317.1, Lipid droplet 18.2, VLA-4 inh -0.7, proCasp3 act -3.6 and procasp7 counter -2.5.
For Cc1nc(-c2nc(CC(=O)NNC(=O)c3ccc(Cl)cc3)cs2)cs1 the results were GRK2 aptamer HTS 47.0*, GASC-1 inh 23.0, Lipid droplet 5.4, VLA-4 inh -5.3, proCasp3 act -5.5, procasp7 counter 8.2, GRK2 CP1 1.3 and FAM quench CP1 107.0.
For Cc1cc(-c2nnc(SCC(=O)Nc3ccccc3C)n2N)n[nH]1 the results were GRK2 aptamer HTS 0.0, GASC-1 inh 19.6, Lipid droplet 18.9, VLA-4 inh 0.1, proCasp3 act 8.5 and procasp7 counter -0.6.
Screening CCCCN(C(=O)CSc1nnc(-c2ccc(OC)cc2)n1CC)c1c(N)n(Cc2ccccc2)c(=O)[nH]c1=O returned GRK2 aptamer HTS 88.0*, GASC-1 inh 2.3, Lipid droplet -8.1, VLA-4 inh 6.1, proCasp3 act 3.3, procasp7 counter 12.6, GRK2 CP1 -0.9 and FAM quench CP1 99.8.
CCOC(=O)/C(C#N)=c1/s/c(=C2\C=Cc3ccccc3N2CC)c(=O)n1CC was read as GRK2 aptamer HTS 65.0*, GASC-1 inh 2.5, VLA-4 inh -2.7, proCasp3 act -12.7, procasp7 counter 1.4, GRK2 CP1 -20.4 and FAM quench CP1 100.7.
Screening O=C(CN1C(=O)c2ccccc2C1=O)Nc1cc(C(=O)O)cc(C(=O)O)c1 returned GRK2 aptamer HTS 1.0, GASC-1 inh 0.3, VLA-4 inh 12.8, proCasp3 act 4.3 and procasp7 counter 3.7.
Screening Cc1ccccc1C(=O)Nc1cccc(-c2ccc(N3CCOCC3)nn2)c1 returned GRK2 aptamer HTS 1.0, GASC-1 inh 28.6, VLA-4 inh 5.8, proCasp3 act -1.1, procasp7 counter 4.5, GRK2 CP1 -2.5 and FAM quench CP1 96.3.
Cc1cc(Cl)ccc1OCC(=O)NNC(=O)c1ccc(=O)[nH]c1 was read as GRK2 aptamer HTS 0.0, GASC-1 inh -4.0, VLA-4 inh 4.3, proCasp3 act 4.0 and procasp7 counter 10.3.

Screens from PubChem BioAssay.
